High-throughput results as filed in PubChem BioAssay.
A selection: hits, their analogues and other compounds. The true share with any hit is near 4.7%.
Jurkat NFkB inh – inhibitors of induced NF-kB luciferase reporter, primary screen, TCR NF-kB activation inhibitor project, cell-based, luminescence, uHTS; Jurkat, PMA/ionomycin-induced NF-kB luciferase reporter; inhibition, % at 4 µM; actives 0.53% (n = 330,000); in the data active = inhibition above about 50%
aSyn UTR inh – MLPCN primary screen, SNCA 5' untranslated region | alpha-synuclein 5'UTR reporter, inhibitor activity | inhibition, % (tested at 7.5 µM) | actives 0.82% (n = 300,000) | AID 1813, 2009; in the data active = inhibition above about 60%;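 note: H4 neuroglioblastoma cells stably carrying SNCA 5'UTR luciferase fusion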
Mdm2 MdmX PPI – inhibitors of human Mdm2-MdmX association, primary screen, cell-based, luminescence, split luciferase, SaOS-2, uHTS | SaOS-2 split-luciferase Mdm2/MdmX complementation | Protein Mdm4 (Homo sapiens) + E3 ubiquitin-protein ligase Mdm2 (Homo sapiens), … | AID 485346, 2010 | inhibition, % at 8 µM | actives 3% (n = 330,000);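 active = inhibition of at least 50% at 8 µM in the primary screen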
Target sequence (O15151 whole entry, looked up): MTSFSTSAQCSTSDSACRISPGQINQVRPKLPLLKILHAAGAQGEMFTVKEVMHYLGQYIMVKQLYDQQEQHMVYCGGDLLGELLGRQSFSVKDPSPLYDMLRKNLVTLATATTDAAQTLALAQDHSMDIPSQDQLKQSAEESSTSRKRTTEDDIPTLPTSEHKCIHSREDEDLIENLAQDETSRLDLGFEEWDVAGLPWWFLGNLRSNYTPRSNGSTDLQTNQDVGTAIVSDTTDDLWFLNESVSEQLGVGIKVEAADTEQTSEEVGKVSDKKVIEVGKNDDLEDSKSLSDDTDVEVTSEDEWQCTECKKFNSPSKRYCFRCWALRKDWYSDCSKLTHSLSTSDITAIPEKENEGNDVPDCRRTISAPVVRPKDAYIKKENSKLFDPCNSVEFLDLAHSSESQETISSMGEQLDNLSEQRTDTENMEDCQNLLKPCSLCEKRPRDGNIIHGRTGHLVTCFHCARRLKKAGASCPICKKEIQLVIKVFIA
Target sequence (Q00987 whole entry, looked up): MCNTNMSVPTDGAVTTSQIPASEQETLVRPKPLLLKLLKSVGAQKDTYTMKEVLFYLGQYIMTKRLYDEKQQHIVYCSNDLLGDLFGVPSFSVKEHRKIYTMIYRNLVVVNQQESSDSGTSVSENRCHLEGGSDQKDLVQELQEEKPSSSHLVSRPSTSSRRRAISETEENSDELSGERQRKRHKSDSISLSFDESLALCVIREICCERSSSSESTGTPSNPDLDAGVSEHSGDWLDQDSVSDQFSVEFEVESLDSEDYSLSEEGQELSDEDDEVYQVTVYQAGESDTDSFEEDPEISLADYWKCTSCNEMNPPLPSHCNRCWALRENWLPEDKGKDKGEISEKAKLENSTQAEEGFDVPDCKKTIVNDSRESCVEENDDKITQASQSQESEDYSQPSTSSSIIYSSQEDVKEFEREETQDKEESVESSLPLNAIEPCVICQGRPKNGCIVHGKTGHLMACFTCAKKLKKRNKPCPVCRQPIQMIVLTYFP
697 NFkB inh – inhibitors of PMA/ionomycin-induced NF-kB reporter, 697 cells, primary screen, B-cell NF-kB inhibitor project, cell-based, luminescence, uHTS. 697 B-cell NF-kB luciferase reporter, 16 h. inhibition, % at 4 µM. actives 0.33% (n = 330,000). AID 435022, 2010; in the data active = inhibition above about 35%
IMP-1 inh – IMP-1 metallo-beta-lactamase inhibitors, primary screen, biochemical, epi-absorbance readout, Pseudomonas aeruginosa enzyme | AID 1556, 2009 | actives 0.45% (n = 290,000) | inhibition, % at 5.6 µM | purified IMP-1, nitrocefin hydrolysis, epi-absorbance fluorescence;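 active = inhibition above the mean plus 3 SD of all compounds in the same screening run, cut at about 4.5% in these data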
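System: purified IMP-1 / Input: IMP-1 dispensed at 0.2 nM / Medium: 50 mM HEPES pH 7.1, 50 µM ZnSO4, 0.05% Brij 35 / Timing: 15 min enzyme–compound preincubation, then 25 min nitrocefin reaction, 25 °C / Technique: plate fluorescence quenching by hydrolysis product, ex 480/em 530 nm / Repeats: singlicate testing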
VIM-2 inhibitor – VIM-2 metallo-beta-lactamase inhibitors, primary screen, biochemical, epi-absorbance readout, Pseudomonas aeruginosa enzyme; actives 0.89% (n = 290,000); inhibition, % at 5.6 µM; AID 1527, 2009; purified VIM-2, nitrocefin hydrolysis, epi-absorbance fluorescence;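 active = inhibition above the mean of all tested compounds plus 3 SD, cutoff set per screening run, cut at about 7.5% in these data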;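 note: red hydrolysis product quenches plate fluorescence so inhibitors raise well fluorescence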
Jurkat NFkB conf – PMA/ionomycin-induced NF-kB reporter inhibitors, Jurkat retest, confirmation, T-cell NF-kB inhibitor project, cell-based, luminescence, single concentration | shares compounds with Jurkat NFkB inh | Jurkat NF-kB luciferase, 16 h | actives 27% (n = 2,700) | inhibition, % at 4 µM | AID 435020, 2010;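 active = inhibition reaching about 45% at 4 µM in either replicate, limit read from the data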
Large screens that a line does not name were inactive (follow-up assays come after a bar, where shown).

C[C@@H]1COC(=O)[C@H](NC(=O)OCC2c3ccccc3-c3ccccc32)C/C=C\C[C@@H](CC(=O)N[C@H](CO)Cc2ccccc2)C(=O)N1	none (no result: aSyn UTR inh, IMP-1 inh, VIM-2 inhibitor)
COc1ccccc1NC(=O)COC(=O)c1ccccc1OCC(=O)Nc1ccc(SC(F)F)cc1	none
Cc1n[nH]c(C)c1NC(=O)CSc1nnnn1-c1cccc(F)c1	none (no result: aSyn UTR inh, IMP-1 inh, VIM-2 inhibitor)
COc1ccccc1N(CC(=O)Nc1cccc(C(F)(F)F)c1)S(C)(=O)=O	none
O=S(=O)(Nc1ccccc1)c1ccc(-c2cnc(C3CC3)o2)cc1	Jurkat NFkB inh 53 | Jurkat NFkB conf inactive
COc1cc(NC(=O)CN2C(=O)COc3ccc(S(=O)(=O)N4CCOCC4)cc32)cc(OC)c1	none
COc1cc(CC(=O)N(CC(C)C)C2CCS(=O)(=O)C2)cc(OC)c1OC (stereo unspecified)	none (no result: aSyn UTR inh, IMP-1 inh, VIM-2 inhibitor)
Cc1cccc(N2C(=O)c3cccc4cccc(c34)C2=O)c1	none
Cn1c(=O)c2sccc2n2c(CCCC(=O)NCCc3ccccc3)nnc12	none
